Consider 96 compounds from ChEMBL document CHEMBL4513216, “Probing the Open Global Health Chemical Diversity Library for Multistage-Active Starting Points for Next-Generation Antimalarials” (ACS Infect Dis, 2020).

This data set is described as follows: Toxicity liver stage against HepG2, at 10uM. The class given is cell-based. Details: test concentration 10 uM, cell line HepG2-A16-CD81EGFP. As to conditions: human, HepG2-A16-CD81EGFP cells; read-out: INHIBITION
The method in brief:
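Uninfected HepG2-A16-CD81EGFP cells, 3 × 10^3 per well, 1536-well, plated on prespotted compound at 10 μM final, parasite-free screening media added to match infected plates; puromycin 10 μM positive, DMSO 0.5% negative; run in parallel with 48 h PbLuc assay at 37 °C, 5% CO2; viability by CellTiter-Glo luminescence, normalized to controls.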
For the compound `Cc1ccc(S(N)(=O)=O)cc1C(=O)NC1CCCC1`, the cytotoxicity at 10 µM worked out at 1.86%.

On to `CCOc1cc(C(=O)N(C)C)ccc1NC(=O)c1ccsc1`, for which the cytotoxicity at 10 µM is -0.587%.

As for `CC(C)(C)OC(=O)NCC1CCN(C(=O)c2ccc(F)cc2F)C1` (stereo unspecified), the cytotoxicity at 10 µM was 11.5%.

`CC(C)c1nc(C2CCCN2CCc2ccccn2)no1` (stereo unspecified): the cytotoxicity at 10 µM was determined as 3.38%.

For the compound `c1cnc(N2CCC3(CCCN(CC4CC4)C3)CC2)nc1`, the cytotoxicity at 10 µM was -3.24%.

Take `c1cc(CN2CCC3(CCOCC3COCC3CC3)CC2)ccn1` (stereo unspecified): the cytotoxicity at 10 µM was -9.52%.

Turning to `Cc1nc(CCC(=O)N2Cc3cnc(-c4ccccc4)nc3C2)n[nH]1`, the cytotoxicity at 10 µM was -0.227%.

As to `CN(C)c1nccc(C2CN(c3ccccc3)CCO2)n1` (stereo unspecified), the cytotoxicity at 10 µM is -2.4%.

With `COCc1cccc(C(=O)N2CCCCC2c2nccs2)c1` (stereo unspecified), the cytotoxicity at 10 µM was -2.06%.

For the compound `O=C(O)c1cccc(N2C[C@H](NC(=O)C3CCOCC3)[C@@H](C3CC3)C2)n1`, the cytotoxicity at 10 µM is -4.31%.

In the case of `CNS(=O)(=O)c1ccc(CN2CCN3CCNC(=O)C3C2)cc1` (stereo unspecified), the cytotoxicity at 10 µM is -6.22%.

For `O=C(Nc1cccc(N2CCOCC2)c1)N[C@H](CO)c1ccccc1`, the cytotoxicity at 10 µM is -8.1%.

For `CN(C)c1cc2c(nn1)CCN(C(=O)c1ccc(-n3cccn3)nc1)C2`, the cytotoxicity at 10 µM is -1.86%.

Consider `Cc1cc(CN2CCN(C(=O)NCc3cccs3)CC2)on1`, for which the cytotoxicity at 10 µM is -1.68%.

`CSCc1cc(C(=O)NC2(C#N)CC2)ccc1F`: the cytotoxicity at 10 µM was -10.5%.

In the case of `c1cnn(CCCO[C@@H]2CN(C3CCOCC3)[C@@H]3CCCO[C@@H]32)c1`, the cytotoxicity at 10 µM worked out at 4.56%.

As for `O=C1[C@H]2CN(C3CCOCC3)C[C@H]2CN1Cc1ccncc1`, the cytotoxicity at 10 µM is -124%.

For the compound `CN(CC(=O)NC(C)(C)C)Cc1cccc2c1OCCO2`, the cytotoxicity at 10 µM is -26.5%.

Regarding `Cc1cc(C(F)(F)F)nc(C2(C)CCCN2CC(N)=O)n1` (stereo unspecified), the cytotoxicity at 10 µM amounted to 6.62%.

Consider `COc1ccc(C2CCCN2C(=O)NCCNc2ccccn2)cc1` (stereo unspecified), for which the cytotoxicity at 10 µM is 6.64%.

Regarding `O=C(c1cnn2cccnc12)N1CCCC(n2ccnc2)C1` (stereo unspecified), the cytotoxicity at 10 µM is -29.7%.

Consider `CC1(C)CNC(=O)c2nc(CCN3CCC(C(N)=O)CC3)[nH]c2C1`, for which the cytotoxicity at 10 µM was -1.35%.

Consider `CN(CC(=O)N1CCCC1)C(=O)c1ccccc1Nc1ccccc1`, for which the cytotoxicity at 10 µM amounted to 11.3%.

For the compound `CN(Cc1nncn1-c1cccc(C(F)(F)F)c1)S(C)(=O)=O`, the cytotoxicity at 10 µM came to 3.01%.

Regarding `Cc1noc(C)c1CSCc1csc(CS(C)(=O)=O)n1`, the cytotoxicity at 10 µM was -17%.

On to `Cc1nc(CNC(=O)NC2CCCN(c3ncccn3)C2)cs1` (stereo unspecified), for which the cytotoxicity at 10 µM is -140%.

In the case of `Cc1noc(C)c1CN1CCn2cc(CNC(=O)C3CCC3)nc2C1`, the cytotoxicity at 10 µM turned out to be 5.28%.

For `C1CCC(NCCN2CCOCC2)C1`, the cytotoxicity at 10 µM is -145%.

`Cn1nc2c(cc1=O)CN(Cc1nc(-c3ccoc3)no1)CC2`: the cytotoxicity at 10 µM was determined as 7.72%.

Consider `Cc1noc(C)c1CN(C)Cn1c(=O)oc2ccccc21`, for which the cytotoxicity at 10 µM is -5.07%.

Regarding `CCOc1cccc(C(=O)Nc2ccncc2)c1`, the cytotoxicity at 10 µM amounted to 8.59%.

In the case of `COCCN1C[C@@H]2COC[C@@H](CC(=O)NCc3cccnc3)[C@@H]2C1`, the cytotoxicity at 10 µM is 12%.

For `N#Cc1c(SCCN2CCCCCC2)sc2c(O)cc(O)nc12`, the cytotoxicity at 10 µM was -10.5%.

Take `COc1cc(NC2CCCN(c3ncccn3)C2)cc(OC)c1` (stereo unspecified): the cytotoxicity at 10 µM is -16%.

On to `CNc1ncc(-c2csc(NC(=O)C[C@H]3COCCN3)n2)cn1`, for which the cytotoxicity at 10 µM was -11.9%.

In the case of `O=C1CN(C(=O)c2cc3c(F)cc(Br)cc3[nH]2)CCN1`, the cytotoxicity at 10 µM came out at 0.0723%.

Turning to `COc1cccc(-c2n[nH]c3c2CN(C(=O)C2=C(C)OCCO2)CC3)c1`, the cytotoxicity at 10 µM amounted to 3.28%.

Regarding `Cc1ccn2ncc(C(=O)N3CCCC(n4ccnc4C)C3)c2n1` (stereo unspecified), the cytotoxicity at 10 µM was -13.6%.

With `O=C(CNC1CCc2ncnn2C1)N(Cc1cccs1)C1CC1` (stereo unspecified), the cytotoxicity at 10 µM was -3.09%.

For `COCCCN1CCN(c2ncnc3nc(C)cc(C)c23)CC1`, the cytotoxicity at 10 µM was found to be 1.54%.

For the compound `COCCNc1ccc(CC2CCCNC2)cn1` (stereo unspecified), the cytotoxicity at 10 µM was 7.29%.

In the case of `CCOC(C)C(=O)N1CCCN(Cc2csc(CC)n2)CC1` (stereo unspecified), the cytotoxicity at 10 µM was -13%.

Take `CC(C)[C@H]1CN(Cc2nccn2C)C[C@@H]1NC(=O)COCC(N)=O`: the cytotoxicity at 10 µM was -0.0298%.

Consider `Cc1cc(C[C@@H]2COC[C@@H]2NC(=O)CN2CCc3ccccc3C2)on1`, for which the cytotoxicity at 10 µM came to 6.7%.

With `COCCC1(CO)CCCN(CCCc2ccccc2)C1` (stereo unspecified), the cytotoxicity at 10 µM is -1.4%.

Take `CC(=O)N1CC(C(=O)NCCc2ncc(C)s2)C1`: the cytotoxicity at 10 µM was -1.33%.

For `COc1cccc(C(O)CN2CCN(C(=O)CCC(C)C)CC2)c1` (stereo unspecified), the cytotoxicity at 10 µM was -46.9%.

With `Cc1noc(NC(=O)c2ccc(C)c(F)c2)n1`, the cytotoxicity at 10 µM is -10.1%.

Regarding `Cc1nc(CN2CCO[C@@H]3CN(C(=O)CC4CC4)CC[C@@H]3C2)cs1`, the cytotoxicity at 10 µM is 3.79%.

Turning to `Cc1noc2nc(C3CCN(CC4CCCCC4)CC3)cc(C(F)F)c12`, the cytotoxicity at 10 µM was -0.335%.

Take `COc1ccc2c(c1)OCC(CNC(=O)NC(C)(C)C)C2` (stereo unspecified): the cytotoxicity at 10 µM was -8.54%.

Regarding `O=C(NCC1CC1)[C@@H]1C[C@@H]2OCCN[C@@H]2C1`, the cytotoxicity at 10 µM was -131%.

For the compound `COCCN(CCOC)C(=O)NC1CCCCC1`, the cytotoxicity at 10 µM is -0.655%.

As to `CCn1cnnc1C1CCN(C(=O)Cc2ccc(OC)c(F)c2)CC1`, the cytotoxicity at 10 µM is -7.54%.

As to `CCc1nc(NS(=O)(=O)c2cc(C)cc(F)c2)no1`, the cytotoxicity at 10 µM is 2.31%.

As for `CCS(=O)(=O)N1CCCn2nnc(Cn3cccc3)c2C1`, the cytotoxicity at 10 µM came to 9.77%.

For the compound `CC(O)CN1CCN(Cc2coc(-c3cccc(Cl)c3)n2)CC1` (stereo unspecified), the cytotoxicity at 10 µM was -4.73%.

Turning to `Cc1cc(C(=O)NCC2CCCO2)c(C)n1-c1cccnc1` (stereo unspecified), the cytotoxicity at 10 µM was 4.95%.

As for `CC(=O)Nc1cccc(CN2CCCC2C(=O)Nc2nccs2)c1` (stereo unspecified), the cytotoxicity at 10 µM turned out to be 6.12%.

In the case of `O=C(Nc1ccccc1C(=O)NCCN1CCOCC1)c1ccco1`, the cytotoxicity at 10 µM is -0.972%.

Regarding `CS(=O)(=O)c1ccc(CNC[C@H]2COCc3nc4cccnc4n32)cc1`, the cytotoxicity at 10 µM is -0.505%.

In the case of `CC(C)NC(=O)N1CCC2(CC(=O)N(c3ccccc3)C2)C1` (stereo unspecified), the cytotoxicity at 10 µM was -2.59%.

In the case of `COc1ccc(CN2C[C@@H]3CCCO[C@@H]3[C@H](NC(=O)CC3CC3)C2)cc1`, the cytotoxicity at 10 µM was 25.3%.

As to `COCC1CC2(CCN(Cc3ccc(C)o3)CC2)CN1C(C)C` (stereo unspecified), the cytotoxicity at 10 µM is -2.42%.

As for `COc1ccc(-c2c[nH]c(C3CC(=O)N(CC(C)C)C3)n2)cc1` (stereo unspecified), the cytotoxicity at 10 µM amounted to 5.35%.

Regarding `CC(C)(C)NC(=O)N1CCC(NC(=O)Cc2cccnc2)CC1`, the cytotoxicity at 10 µM was 0.355%.

Consider `O=C(CCCc1ccccn1)N1CCC(Nc2cccnn2)CC1`, for which the cytotoxicity at 10 µM is -9.73%.

`CN(C)C1CCN(Cc2cnc(S(C)(=O)=O)n2CC2CCCCC2)C1` (stereo unspecified): the cytotoxicity at 10 µM turned out to be 0.83%.

On to `COC(=O)N1CCCCC1C(=O)N1CCC(c2ccncc2)CC1` (stereo unspecified), for which the cytotoxicity at 10 µM was found to be 11.7%.

Turning to `c1ccc(CN2CCC3(COCc4cnc(NCC5CC5)nc43)C2)cc1` (stereo unspecified), the cytotoxicity at 10 µM was 12.5%.

In the case of `Cc1ccc(CC(=O)N2CCC(c3nnc4n3CCC4)CC2)cc1`, the cytotoxicity at 10 µM is 4.78%.

Consider `Cn1ccnc1CNC(=O)CC1CCCCO1` (stereo unspecified), for which the cytotoxicity at 10 µM was determined as 1.24%.

As to `O=C(NCCCn1cccn1)C1(c2ccccc2)CCOCC1`, the cytotoxicity at 10 µM was determined as 5.78%.

For `Cc1cc(N2CCC(N(C)C(=O)Nc3ccccc3)CC2)nc(C)n1`, the cytotoxicity at 10 µM was -19.4%.

Consider `O=C(NCCC1=CCCCC1)NC1CCCc2c1cnn2CCO` (stereo unspecified), for which the cytotoxicity at 10 µM is -6.95%.

Consider `Cc1ccc(C(=O)N2CCN(S(C)(=O)=O)CC2)cc1N1CCNC1=O`, for which the cytotoxicity at 10 µM was -5.07%.

`O=c1n(CCn2cccc2)nc(C2CCNCC2)n1Cc1ccccc1`: the cytotoxicity at 10 µM is -2.06%.

In the case of `COc1cccc(OCCn2c(C)c(C)oc2=O)c1`, the cytotoxicity at 10 µM was -7.12%.

Take `O=C(c1cscn1)N1CCCC2(CCN2Cc2cccc(F)c2)C1` (stereo unspecified): the cytotoxicity at 10 µM was -112%.

For the compound `Cc1ccc(C#N)c(N2CCC(c3nccn3Cc3cscn3)CC2)n1`, the cytotoxicity at 10 µM was -6.96%.

Consider `O=C(c1cscn1)N1C[C@@H](Oc2cccnc2)[C@H]2OCCC[C@H]21`, for which the cytotoxicity at 10 µM was 7.77%.

Regarding `CCc1cnc2c(c1Nc1ccc(OC)cc1)c(=O)n(C)c(=O)n2C`, the cytotoxicity at 10 µM came to 4.26%.

In the case of `CC(C)NC(=O)CCN1CCCC1c1cccc2c1OCCO2` (stereo unspecified), the cytotoxicity at 10 µM came to 0.354%.

Take `CCc1ncc(CN2CCN(c3cc(NC4CC4)nc(N)n3)CC2)cn1`: the cytotoxicity at 10 µM is -3.44%.

Consider `CC(=O)N1C[C@H](NS(=O)(=O)N2CCOCC2)[C@@H](c2ccc(C)o2)C1`, for which the cytotoxicity at 10 µM was -1.43%.

On to `Cc1n[nH]c(C)c1CN1CCC(c2cc(C(C)C)n[nH]2)CC1`, for which the cytotoxicity at 10 µM was -6.88%.

For `CCN1CCN(C)C2(CCN(Cc3cccc(C)n3)CC2)C1=O`, the cytotoxicity at 10 µM came to 2%.

As to `O=C(COC1CCCCC1)NS(=O)(=O)c1ccc2c(c1)OCCCO2`, the cytotoxicity at 10 µM came to 3.85%.

On to `CCn1cc(NS(=O)(=O)c2ccc(Br)s2)c(C(N)=O)n1`, for which the cytotoxicity at 10 µM came to 2.3%.

Consider `O=C1CC2(CCN(Cc3ccoc3)CC2)CN1Cc1cc(F)cc(F)c1`, for which the cytotoxicity at 10 µM was 12.2%.

With `CC(C)c1cc(NC(=O)CN2CCCC2Cn2cccn2)on1` (stereo unspecified), the cytotoxicity at 10 µM is -8.35%.

With `Cc1cc(C(=O)N2CCNC(=O)C2)c(C)n1Cc1ccccn1`, the cytotoxicity at 10 µM was -2.33%.

Take `O=C1N(Cc2cccnc2)C[C@H]2CN(S(=O)(=O)c3ccccc3)CCN12`: the cytotoxicity at 10 µM turned out to be 1.08%.

For the compound `Cc1nc2n(n1)CC(Nc1nc(C(F)(F)F)nc3ccccc13)CC2` (stereo unspecified), the cytotoxicity at 10 µM was -0.978%.

Take `Fc1ccc(OCC2CCCO2)c(NCc2noc(C3CC3)n2)c1` (stereo unspecified): the cytotoxicity at 10 µM was found to be 9.61%.

For `COc1ccccc1OCc1cc(C(=O)N2C[C@@H](C)O[C@@H](C)C2)n[nH]1`, the cytotoxicity at 10 µM was -4.91%.
